# Assay results from different studies.
# Lines come from different studies, so protocols differ.
# Effect on: enzyme activity
# Action: inhibitor
# BMP2K: BMP-2-inducible protein kinase (BMP2K, Homo sapiens, UniProt Q9NSY1)
# COQ8B: Atypical kinase COQ8B, mitochondrial (COQ8B, Homo sapiens, UniProt Q96D53)
# murC: UDP-N-acetylmuramate--L-alanine ligase (murC, Escherichia coli K-12, UniProt P17952)
# ACVR2B: Activin receptor type-2B (ACVR2B, Homo sapiens, UniProt Q13705)
Structure (SMILES),target,assay,conditions,remaining activity
Brc1cnc(Nc2cccc(CN3CCOCC3)c2)nc1NCCc1c[nH]cn1,BMP2K,radiometric,1 µM,1%
Cc1ccc(C(=O)Nc2ccc(CN3CCN(C)CC3)c(C(F)(F)F)c2)cc1C#Cc1cnc2cccnn12,COQ8B,,23.5 nM,89%
O=[N+]([O-])c1cccc(COc2cccc(C=NNS(=O)(=O)c3ccc4ccccc4c3)c2)c1,murC,absorbance,50 µM,58%
CCCOc1ccc(OC)c(F)c1C(=O)c1ccc(C(=O)N[C@@H]2CNC[C@H]2NC(=O)c2ccc3[nH]ncc3c2)cc1,"Rho-associated protein kinase 2 (ROCK2, Homo sapiens, UniProt O75116)",,50 nM,38%
O=[N+]([O-])c1ccc(S(=O)(=O)Oc2ccccc2C=NNS(=O)(=O)c2ccc3ccccc3c2)cc1,murC,absorbance,100 µM,75%
Cc1nn(CC(F)(F)F)cc1Nc1nccc(NCc2ccc(S(N)(=O)=O)cc2)n1,BMP2K,radiometric,1 µM,86%
COc1cc(Cl)c(C(=O)N[C@@H](CN[C@H]2CC[C@@H](N)CC2)Cc2ccc(C#N)cc2)cc1-c1ccc(CN[C@H](C)c2ccc(C)cc2)o1,"MAPK/MAK/MRK overlapping kinase (MOK, Homo sapiens, UniProt Q9UQ07)",,1 µM,102%
NS(=O)(=O)c1ccc(CNc2nc(Nc3cccc(CN4CCOCC4)c3)ncc2C2CC2)cc1,BMP2K,radiometric,1 µM,68%
CC(C)(C)c1nc(-c2cccc(NS(=O)(=O)c3c(F)cccc3F)c2F)c(-c2ccnc(N)n2)s1,ACVR2B,radiometric,1 µM,46%
O=[N+]([O-])c1cccc(S(=O)(=O)Oc2ccccc2C=NNS(=O)(=O)c2ccc3ccccc3c2)c1,murC,absorbance,50 µM,65%
Nc1ncnc2occ(-c3ccc(NC(=O)Nc4cc(C(F)(F)F)ccc4F)cc3)c12,COQ8B,,20 µM,24%
O=C(Nc1ccccc1C=NNS(=O)(=O)c1ccc2ccccc2c1)c1cc([N+](=O)[O-])cc([N+](=O)[O-])c1,murC,absorbance,100 µM,51%
Cc1nn(CC(F)(F)F)cc1Nc1nccc(NCCCNC(=O)C2CCC2)n1,BMP2K,radiometric,1 µM,101%
O=[N+]([O-])c1ccccc1S(=O)(=O)Oc1ccccc1C=NNS(=O)(=O)c1ccc2ccccc2c1,murC,absorbance,50 µM,55%
Cc1nn(CC(F)(F)F)cc1Nc1nccc(NCCc2cnc[nH]2)n1,BMP2K,radiometric,1 µM,104%
CC(C)(C)c1nc2c(s1)c1nc(N)ncc1c1ccc(NS(=O)(=O)c3c(F)cccc3F)c(F)c12,ACVR2B,radiometric,1 µM,88%
